For one series, the system named is Mus musculus. Kind of series: Survival rate of the nonspecific resistance against Pseudomonas aeruginosa infection after intraperitoneal administration in ten mice. The format is functional. Also noted: unit: surviving mice (of 10). The gist of the method:
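Compound (12.5 mg/kg, single dose) given ip to myelosuppressed mice on day -1, then iv infection with P. aeruginosa (Δ12) on day 0 at an LD35 inoculum; 10 mice per group; survival counted after 4-day observation; LPS (S. abortus equi) ip control group.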

Series [1] is described as follows: Compound was evaluated for lethal dose after intravenous administration. The format is toxicity, organism-based. Conditions: mouse, in vivo. The gist of the method: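 Mice (C57BL/6, groups of six) given serial dilutions of compound iv via tail vein in pyrogen-free saline, with galactosamine 400 mg/kg ip given at the same time to sensitize to endotoxin; lethal toxicity recorded as LD50.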

The test system of the next series is Pseudomonas aeruginosa. Kind of series: Compound was evaluated for effective dose required for the nonspecific resistance against Pseudomonas aeruginosa after intraperitoneal administration. The format is functional. Particulars: ip. The essentials:
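Myelosuppressed mice got the compound ip on day -1 and were infected iv with P. aeruginosa (Δ12) on day 0 at an LD35 inoculum. Survival was scored over 4 days. ED50 was calculated by Probit analysis with confidence limits. Disaccharides were tested as lysine salts.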

`CCCCCCCCCCCCCC(=O)O[C@H](CCCCCCCCCCC)CC(=O)O[C@H]1[C@H](O)[C@H](CO)O[C@@H](CC(=O)O)[C@@H]1NC(=O)C[C@H](O)CCCCCCCCCCC` showed a Survival rate in the series on Mus musculus of 2.
Usually LD50 stands for the dose at which mortality reaches 50%. The term ED50 denotes the dose that gives a 50% effect, or the effect in half of the subjects. Turning to `CCCCCCCCCCCCCC(=O)O[C@H](CCCCCCCCCCC)CC(=O)OC1C(O)C(CO)OC(OP(=O)(O)O)C1NC(=O)C[C@H](O)CCCCCCCCCCC` (stereo not given in full), the 50% lethal dose (LD50) in series [1] came to 0.3 mg/kg. The molecule also yielded a Survival rate with Mus musculus of 9. The molecule further gave an ED50 in the series on Pseudomonas aeruginosa of 1.7 mg/kg.
With `CCCCCCCCCCC[C@@H](O)CC(=O)NC1C(OP(=O)(O)O)OC(CO)C(O)C1OC(=O)C[C@H](O)CCCCCCCCCCC` (stereo not given in full), the Survival rate in the series with Mus musculus is reported as 0.
Turning to `CCCCCCCCCCC[C@@H](O)CC(=O)NC1C(CC(=O)O)OC(CO)C(OC(=O)C[C@H](O)CCCCCCCCCCC)C1OC(=O)C[C@H](O)CCCCCCCCCCC` (stereo not given in full), in series [1], the LD50 stood at 1 mg/kg. Further, in the series with Mus musculus, the Survival rate was found to be 10. In the series on Pseudomonas aeruginosa, this molecule returned an ED50 of 1.1 mg/kg.
In the same order, the values of `CCCCCCCCCCC[C@@H](O)CC(=O)NC1C(CC(=O)O)OC(COC2OC(CO)C(O)C(OC(=O)C[C@H](O)CCCCCCCCCCC)C2NC(=O)C[C@H](O)CCCCCCCCCCC)C(O)C1OC(=O)C[C@H](O)CCCCCCCCCCC` (stereo not given in full) are around 5.2 mg/kg, 10 and 1.5 mg/kg.
For `CCCCCCCCCCC[C@@H](O)CC(=O)NC1C(OCC2OC(OP(=O)(O)O)C(NC(=O)C[C@H](O)CCCCCCCCCCC)C(OC(=O)C[C@H](O)CCCCCCCCCCC)C2O)OC(CO)C(O)C1OC(=O)C[C@H](O)CCCCCCCCCCC` (stereo not given in full), in that order: 3.5 mg/kg, 8 and 3.4 mg/kg.
On to `CCCCCCCCCCC[C@@H](O)CC(=O)NC1C(OCC2OC(CC(=O)O)C(NC(C)=O)C(OC(=O)C[C@H](O)CCCCCCCCCCC)C2O)OC(CO)C(O)C1OC(=O)C[C@H](O)CCCCCCCCCCC` (stereo not given in full), for which the Survival rate in the series with Mus musculus is 7.
Molecule `CCCCCCCCCCC[C@@H](O)CC(=O)OC1C(O)C(CO)OC(CC(=O)O)[C@@H]1NC(C)=O` (stereo not given in full) displayed a Survival rate in the series with Mus musculus of 1.
As to `CCCCCCCCCCC[C@@H](O)CC(=O)NC1C(OP(=O)(O)O)OC(CO)C(OC(=O)C[C@H](O)CCCCCCCCCCC)C1OC(=O)C[C@H](O)CCCCCCCCCCC` (stereo not given in full), the LD50 in series [1] worked out at 0.8 mg/kg. In the series on Mus musculus, the Survival rate is 10. In the series with Pseudomonas aeruginosa, this molecule had an ED50 of 1.1 mg/kg.
In the series with Mus musculus, `CCCCCCCCCCC[C@@H](O)CC(=O)N[C@H]1C(CC(=O)O)OC(CO)C(O)C1OC(=O)C[C@H](O)CCCCCCCCCCC` (stereo not given in full) came in with a Survival rate of 4.
Still for that read-out and setting: as for `CCCCCCCCCCC[C@@H](O)CC(=O)N[C@H]1C(CC(=O)O)OC(CO)C(O)C1O` (stereo not given in full), the figure is 0.
The molecule `CCCCCCCCCCCCCC(=O)O[C@H](CCCCCCCCCCC)CC(=O)O[C@H]1[C@H](O)[C@H](CO)O[C@H](CC(=O)O)[C@@H]1NC(=O)C[C@H](O)CCCCCCCCCCC` (stereo in doubt; 13a) registered a Survival rate in the series with Mus musculus of 4.
`CCCCCCCCCCCCCC(=O)O[C@H](CCCCCCCCCCC)CC(=O)O[C@H]1[C@H](O)[C@H](CO)O[C@H](CC(=O)O)[C@@H]1NC(=O)C[C@H](O)CCCCCCCCCCC` (stereo in doubt; 17b): the LD50 in series [1] turned out to be 0.2 mg/kg. The same molecule displayed a Survival rate in the series with Mus musculus of 9. This molecule came in with an ED50 in the series on Pseudomonas aeruginosa of 1.8 mg/kg.

Values taken from ChEMBL document CHEMBL1125201, “C-glycosidic analogues of lipid A and lipid X: synthesis and biological activities” (J Med Chem, 1991).
